# Screens as filed in PubChem BioAssay.
# hIAP act: human IAP activators, primary screen, biochemical, luminescence, uHTS | Intestinal-type alkaline phosphatase (Homo sapiens), P09923 | purified human IAP, CDP-Star luminescence, 30 min; stronger effect = higher value; 1 = vehicle-only enzyme, 0 = enzyme-free background | activation factor at 10 µM | 330,000 tested, 0.16% active;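 active = activation factor of the enzyme at least 2-fold when tested at 20 µM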
# Target sequence (P09923 whole entry, looked up): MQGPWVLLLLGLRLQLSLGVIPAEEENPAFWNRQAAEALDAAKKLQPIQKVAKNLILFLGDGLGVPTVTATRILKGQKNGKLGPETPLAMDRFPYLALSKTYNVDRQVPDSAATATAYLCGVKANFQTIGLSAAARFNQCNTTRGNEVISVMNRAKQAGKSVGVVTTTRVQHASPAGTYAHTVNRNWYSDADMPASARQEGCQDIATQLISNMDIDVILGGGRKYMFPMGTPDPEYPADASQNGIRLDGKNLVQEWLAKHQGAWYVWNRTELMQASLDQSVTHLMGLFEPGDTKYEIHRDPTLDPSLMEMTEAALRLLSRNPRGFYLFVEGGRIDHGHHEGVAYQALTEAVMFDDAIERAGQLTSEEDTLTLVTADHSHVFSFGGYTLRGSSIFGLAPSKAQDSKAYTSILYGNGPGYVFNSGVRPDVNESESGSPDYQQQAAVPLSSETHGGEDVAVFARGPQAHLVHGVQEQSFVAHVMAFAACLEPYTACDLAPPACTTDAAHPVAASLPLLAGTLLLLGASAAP
# mIAP act: activators of mouse IAP, primary screen, biochemical, luminescence, uHTS; activation factor at 10 µM; 330,000 tested, 0.24% active; AID 2805, 2010; muIAP, CDP-Star luminescence, 30 min; stronger effect = higher value; 1 = vehicle-only enzyme signal, 0 = enzyme-free wells;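 active = activation factor of at least 2 at 20 µM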
#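 System: mouse IAP enzyme. Reagent: CDP-Star chemiluminescent phosphatase substrate. Benchmarks: DMSO wells, no-enzyme wells. Times: 30 min enzyme-substrate-compound incubation at room temperature. Detection: luminescence from enzymatic CDP-Star hydrolysis. Doses: test compounds delivered from DMSO solution.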
# bIAP act: bovine intestinal alkaline phosphatase activators, primary screen, biochemical, bovine IAP, CDP-star luminescence. alkaline phosphatase, intestinal [Bos taurus]. purified bovine IAP, 30 min; stronger effect = higher value; fold of DMSO-control signal, blank-subtracted. 200,000 tested, 0.17% active. activation factor at 20 µM;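 active = activation factor of 2 or more at 20 µM, a signal rise over negative controls twice the positive control's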
# hIAP block: human IAP inhibitors, primary screen, biochemical, luminescence, uHTS; purified IAP, CDP-Star luminescence, 30 min; inhibition, % at 10 µM; 330,000 tested, 0.12% active;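 active = inhibition reaching a set limit with compound at 10 µM in the primary screen, cut at about 35% in these data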;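 also: plate controls were DMSO wells with enzyme for no effect and no-enzyme buffer wells for full effect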
# bIAP inhibitor: bovine intestinal alkaline phosphatase inhibitors, primary screen, selectivity assay for TNAP inhibitor project, biochemical, bovine IAP, CDP-star luminescence; 190,000 tested, under 10 active; alkaline phosphatase, intestinal [Bos taurus]; inhibition, % at 20 µM; AID 1019, 2008; purified bovine IAP, 30 min;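 active = over 50% inhibition of intestinal alkaline phosphatase at 20 µM in the single-dose screen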
#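 test system = bovine IAP enzyme | medium = DEA buffer 100 mM, pH 9.8, with MgCl2 1.0 mM, ZnCl2 0.02 mM | detection = luminescence | dosing = single compound dose of 20 µM, 2% DMSO final | incubation = 30 min reaction at room temperature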
# mIAP inh: inhibitors of mouse IAP, primary screen, biochemical, luminescence, uHTS; purified mouse IAP, CDP-Star luminescence, 30 min; 330,000 tested, 0.2% active; AID 2806, 2010; inhibition, % at 10 µM;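 active = inhibition of at least 40% at 10 µM in the primary screen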;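 also: plate controls were DMSO with enzyme for no effect and no enzyme wells for full effect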
# * hit, by the source's call; i = inactive; · = no result given. An excerpt weighted towards active compounds, which were near 0.77% of everything screened.
SMILES,hIAP act,mIAP act,bIAP act,hIAP block,bIAP inhibitor,mIAP inh
Cc1cc(C)cc(NC(=O)CCc2ccc(C)o2)c1,1,0.65,·,0,·,35
COc1cccc(CN(C)C(=O)C(CCSC)NS(=O)(=O)c2ccc3c(c2)OCCO3)c1OC (stereo not given),0.98,1.1,·,2,·,-6
Cc1oc(S(=O)(=O)N2CCCCC2)cc1NC(=O)Nc1ccc(F)cc1,1.2,2.1*,·,-15,·,-106
C=CCNC(=O)/C=C/c1c(F)cccc1Cl,1,1.1,2.7*,-3,-169,-5
O=C(Nc1ccccc1)Nc1cccc(C(F)(F)F)c1,1.2,2.9*,1,-15,1,-187
Cc1ccc(NC(=O)N/C=C/c2ccccc2)cc1,0.95,2.2*,0.8,5,16,-123
CC(=O)Nc1cccc(NC(=O)Nc2ccc(C)c(Cl)c2)c1,1.2,2.1*,1,-18,-2,-111
S=C(NCc1ccccc1)Nc1cccc(Cl)c1,1.1,2.3*,0.9,-8,8,-127
C#CCOCCOCCOCCNc1nc(N2CCN(C(=O)[C@H](Cc3cc4ccccc4[nH]3)n3cc([C@@H](N)CC(C)C)nn3)CC2)nc(N2CCN(C(=O)[C@H](Cc3cc4ccccc4[nH]3)n3cc([C@@H](N)CC(C)C)nn3)CC2)n1,1.1,2.1*,3.2*,-12,-220,-109
COc1ccc(/C=N/NC(=O)c2cnccn2)cc1O,1.1,1,1,-12,-1,-2
O=C(O)c1ccccc1C(=O)Nc1ccc(Br)c(C(F)(F)F)c1,0.96,1.1,·,4,·,-9
CSc1cccc(NC(=O)C2CCCN(S(=O)(=O)c3ccc(F)cc3)C2)c1 (stereo not given),1.1,1.4,0.9,-15,12,-35
Cn1cc(NC(=O)Nc2ccc(C(F)(F)F)cc2)c(C(F)(F)F)n1,1.2,2.9*,·,-15,·,-190
COc1ccc([N+](=O)[O-])cc1NC(=S)NC(NC(=O)C(c1ccccc1)c1ccccc1)C(Cl)(Cl)Cl (stereo not given),0.96,0.82,0.2,4,·,18
COC(=O)c1nnn(-c2nonc2N)c1CSc1nc2ccccc2s1,0.9,0.95,1,10,1,5
CN(C)c1nc(NCc2ccccc2)nc(SCC(=O)Nc2ccccc2)n1,0.97,2*,0.9,3,13,-104
S=C(NCCCc1ccccc1)Nc1ccc(Cl)cc1,0.95,2.7*,0.9,5,11,-165
N#CCc1ccc(NC(=O)Nc2cccc3ccccc23)cc1,1.3,2.1*,·,-27,·,-110
O=C(NCc1cccc2ccccc12)Nc1ccccc1,1.1,2*,0.9,-13,6,-100
CC(C)(C)n1nnnc1CN1C2CCC1CC(NC(=O)Nc1ccccc1)C2 (stereo not given),1.1,1,2.2*,-8,-121,-2
CC(C)(C)OC(=O)[C@H](Cc1ccccc1)NC(=O)c1nc[nH]c1C(=O)N1CCN(C(=O)OC(C)(C)C)CC1,1.4,0.59,·,-36,·,41*
COc1cc(/C=N/N=C2/C(=O)Nc3ccccc32)ccc1O,0.79,0.88,0.9,22,11,12
CC1=NN(c2ccccc2)C(=O)/C1=C/N(C)C,0.93,1.1,·,7,·,-6
Cc1ccc(C(O)c2nc3ccccc3n2C(C)C)cc1 (stereo not given),0.97,1,2.5*,3,-149,-3
Cc1ccc(C)c(C(C)NC(=S)NCc2ccc(F)cc2)c1 (stereo not given),0.92,2.2*,·,8,·,-117
SMILES,hIAP act,mIAP act,bIAP act,hIAP block,bIAP inhibitor,mIAP inh
CCOP(=O)(OCC)C(NC(=O)Nc1ccc(Cl)c(Cl)c1)c1ccccc1 (stereo not given),0.96,5*,0.9,4,6,-402
COc1cccc(NC(=S)NC2CC3CCCC(C2)N3CC(C)C)c1 (stereo not given),1.1,2.8*,1.1,-11,-6,-179
O=C1C2C3C=CC(CNS(=O)(=O)c4ccccc4)(O3)C2C(=O)N1c1ccc(Cl)cc1 (stereo not given),0.97,1,0.9,3,10,-3
C[C@H](CO)N1C[C@H](C)[C@@H](CN(C)C(=O)Nc2ccc3c(c2)OCO3)Oc2ccc(NC(=O)NC3CCCCC3)cc2C1=O,0.96,2.3*,·,4,·,-129
CNC[C@@H]1Oc2ccc(NC(=O)Nc3ccccc3)cc2C(=O)N([C@@H](C)CO)C[C@H]1C,1.1,2.3*,·,-8,·,-132
CCCc1cc(=O)n2[nH]c(-c3cc(OC)c(OC)c(OC)c3)nc2n1,1.1,1,0.9,-10,9,0
C#CCOCCOCCOCCNc1nc(N2CCN(C(=O)Cn3cc(CCCN=C(N)N)nn3)CC2)nc(N2CCN(C(=O)[C@H]([C@@H](C)CC)n3cc(CCCCN)nn3)CC2)n1,0.92,1.1,·,8,·,-6
Cc1ccc(N=Cc2c(O)c3ccccc3oc2=O)c(C)c1,0.86,0.54,·,14,·,46*
COc1ccc(OC)c(NC(=S)NCCCN2CCOCC2)c1,0.99,1.1,2.4*,1,-140,-9
COc1ccc(-c2cc(=O)c3c(O)cc(O)cc3o2)cc1,0.88,0.97,·,12,·,3
S=C(Nc1ccc(Oc2ccccc2)cc1)NC1CCCC1,0.98,2.7*,1,2,1,-172
Cc1ccc(C)c(OCCC(=O)Nc2cccc(S(=O)(=O)N3CCCCC3)c2)c1,1,2*,·,-2,·,-105
Cc1ccc(C(=O)Nc2nnc(CC(=O)N/N=C/c3ccncc3)s2)cc1,0.99,0.83,1.1,1,-7,17
O=C(Nc1ccc(F)cc1)Nc1ccccc1N1CCCCC1,1.1,2.6*,·,-11,·,-161
O=C1c2ccccc2S(=O)(=O)c2cc(N3CCC(C(=O)N4CCCCC4)CC3)ccc21,0.81,1,·,19,·,-2
CC(C)(C)[C@@H]1COC(=O)[C@@H](Cc2ccc(F)cc2)CC/C=C\C[C@@H](CC(=O)N(CCO)Cc2ccccc2)C(=O)N1,0.98,0.96,·,2,·,4
Cn1c(/C=N/Nc2nc3ccccc3[nH]2)nc2ccccc21,1.2,0.58,0.9,-16,14,42*
COc1ccc(/C(C)=N/Nc2ccc(C(=O)O)cc2)cc1OC,2.1*,0.95,0.9,-107,5,5
Cc1cccc2nc(CSc3nc4ccccc4[nH]3)cn12,0.92,0.9,2.6*,8,-155,10
COc1ccc(C2Nc3ccccc3C(=O)N2O)cc1CN1CCOCC1 (stereo not given),1.1,0.9,2*,-8,-100,10
CCc1cccc2[nH]c3cc([N+](=O)[O-])ccc3c12,0.96,0.99,·,4,·,1
CC(C)(C)c1ccc(/C=N/N2C(=O)CSC2=S)cc1,1.2,0.8,·,-20,·,20
